dFosB activator – mouse delta FosB homodimer activation; P13346; purified delta FosB, TAMRA-CDK5 oligo fluorescence polarization; percent of positive-control signal above neutral wells; activation, % at 25 µM; 340,000 tested, 0.99% active; AID 493131;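 active = mean activation above about 17%, with every replicate also reaching it, limit read from the data, passing the limit was not always enough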
Target sequence (P13346 whole entry, looked up): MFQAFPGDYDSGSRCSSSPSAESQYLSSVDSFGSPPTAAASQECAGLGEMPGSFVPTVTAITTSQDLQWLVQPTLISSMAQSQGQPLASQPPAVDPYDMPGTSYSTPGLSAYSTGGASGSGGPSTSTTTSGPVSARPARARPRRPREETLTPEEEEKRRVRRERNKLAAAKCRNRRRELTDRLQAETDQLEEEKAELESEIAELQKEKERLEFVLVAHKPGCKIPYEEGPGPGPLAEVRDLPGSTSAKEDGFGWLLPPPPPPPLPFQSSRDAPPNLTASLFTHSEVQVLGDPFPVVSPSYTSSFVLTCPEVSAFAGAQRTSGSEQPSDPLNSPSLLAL
S100A4 MyoIIA – blocks human S100A4 binding to myosin IIA peptide | P26447 | S100A4/TAMRA-MyoIIA peptide fluorescence polarization | 360,000 tested, 0.14% active | AID 652163 | inhibition, % at 10.7 µM;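 active = mean inhibition of at least 70% across replicates, with every replicate also reaching that level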
Target sequence (P26447 whole entry, looked up): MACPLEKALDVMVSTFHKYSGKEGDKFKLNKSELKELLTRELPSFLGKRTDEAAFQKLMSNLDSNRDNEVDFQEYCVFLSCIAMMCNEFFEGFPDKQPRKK
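Material: S100A4 monomer protein / Buffer or medium: 50 mM HEPES pH 7.2, 10 mM CaCl2, 100 mM KCl / Times: 5 min incubation before reading / Benchmarks: neutral control DMSO, positive control TFP / Reagent: labelled myosin peptide probe, 5 nM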
F508del corr – correctors of CFTR F508del function in bronchial epithelial cells | CFBE cells, YFP halide quenching; stimulated with forskolin plus potentiator P3; % fluorescence drop versus neutral controls | activity (quench increase), % at 7.58 µM | 350,000 tested, 0.36% active | AID 720511;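 active = mean added fluorescence quench of at least 8% versus neutral control, with both replicates also reaching 8%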;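 note: cells transiently co-express mutant CFTR-F508del with the halide-sensitive YFP; corrector assay measuring rescue of mutant channel to the surface after 24 h compound exposure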
FGF22 binding – shifts melting point of recombinant human FGF22; activity (Tm shift, normalised), % at 9.99 µM; AID 651658; recombinant FGF22 thermal shift, SYPRO orange fluorescence; percent of sucrose octasulfate shift, DMSO zero; 340,000 tested, 1.5% active; Q9HCT0;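 active = mean Tm shift, scaled 0 neutral to 100 positive control, at about 1.3% or above, every replicate too, limit read from the data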
An asterisk follows results filed as active; . = not tested or not shown; ! = not confirmed by another sample. A selection: hits, their analogues and other compounds. The true share with any hit is near 2.2%.

SMILES | dFosB activator | S100A4 MyoIIA | F508del corr | FGF22 binding
C[C@@H]1CN([C@@H](C)CO)C(=O)Cc2cc(NS(=O)(=O)c3cccs3)ccc2O[C@H]1CN(C)Cc1ccc(Cl)c(Cl)c1 | . | -8 | -1 | 0
COc1ccc(C(=O)Nc2ccc(S(=O)(=O)Nc3nccnc3OC)cc2)cc1 | -1 | . | . | .
Cc1cc(C)nc(SCCn2c(N3CC(C)OC(C)C3)nc3c2c(=O)n(C)c(=O)n3C)n1 (configuration not stated) | -4 | 1 | -1 | 44*
O=C(Nc1ccccc1)c1nc[nH]c1C(=O)Nc1ccccc1F | . | 1 | 9.5* | 0
CC=Cc1ccc2n(c1=O)C[C@H]1[C@H](CO)[C@@H](C(=O)N[C@@H](C)c3ccccc3)[C@@H]2N1CC1CC1 (mixture of isomers) | . | -3 | 2 | 0
CO[C@@H]1CN(C)C(=O)c2ccc(NC(=O)NC(C)C)cc2OC[C@H](C)N(C(=O)C2CCC2)C[C@H]1C | . | -38 | -3 | 0
CCN(CCN(C)C)C(=O)c1ccc2c(c1NCCO)C(=O)c1ccccc1C2=O | 20* | -24 | 1 | 0
Cc1cc(=O)[nH]c(SCc2cccc3ccccc23)n1 | -12 | -8 | -3 | 0
CN1c2ccc(-c3ccc(F)cc3)cc2[C@H]2[C@H](CCN2S(=O)(=O)c2cccc(F)c2)[C@H]1CO | . | 1 | 16* | 0
NS(=O)(=O)c1cccc(NC(=O)CSc2n[nH]c(-c3ccccc3Br)n2)c1 | -4 | -3 | 6 | 1.9*
Cc1csc(SCC(=O)NCc2ccccc2)n1 | -2 | 15 | 0 | 0
NNC(=O)c1nc[nH]c1C(=O)Nc1ccccn1 | -13 | -1 | 0 | 43*
CS(=O)(=O)N(CC(=O)NCCSc1ccccn1)c1ccc(F)cc1 | -2 | 2 | 3 | 43*
CCOc1ccc2c(c1)C(C)=CC(C)(C)N2S(=O)(=O)c1ccc(F)cc1 | 0 | 4 | 10* | 0
O=C1CC(c2cccc(F)c2)c2c(c3ccccc3[nH]c2=O)O1 (configuration not stated) | 12 | -2 | -1 | 43*
C[C@@H]1CN([C@H](C)CO)S(=O)(=O)c2ccc(C#C[C@@H](C)O)cc2O[C@@H]1CN(C)C(=O)C1CCC1 | . | 7 | -5 | 0
COc1ccc(-c2[nH]ncc2[C@@H]2C[C@H]3CN(Cc4ccccc4C)C(=O)[C@]34CCCN24)cc1 | -9 | -5 | -2 | 43*
C[C@H]1CN([C@@H](C)CO)C(=O)c2cc(NC(=O)CCN3CCOCC3)ccc2O[C@H]1CN(C)C | . | 6 | 0 | 0
CCCCn1cnc2c(c(CC#N)nn2-c2ccccc2)c1=N | 4 | -3 | 9.4* | 0
CCC/C(O)=C1\C(=O)CCCC1=NCCc1c(C)[nH]c2ccc(OC)cc12 | -4 | -1 | 0 | 43*
C[C@H]1CN([C@@H](C)CO)C(=O)c2cccc(NC(=O)NC3CCCCC3)c2O[C@@H]1CN(C)CC1CC1 | . | -3 | 0 | 0
NS(=O)(=O)c1ccc(NC(=O)COC(=O)c2cnccn2)cc1 | 2 | -2 | 3 | 43*
CCN(CC)C(=O)C(=O)c1ccn(-c2c(C)csc2C(=O)OC)c1 | -1 | -7 | 0 | 43*
Cc1cc(C)c(NC(=O)CSc2nc3ncc(Br)cc3[nH]2)c(Cl)c1 | 69* | -1 | 0 | 0
CC(C)C#Cc1ccc2c(c1)O[C@@H](CN(C)C(=O)c1cccnc1)[C@@H](C)CN([C@H](C)CO)S2(=O)=O | . | 15 | -3 | 0
SMILES | dFosB activator | S100A4 MyoIIA | F508del corr | FGF22 binding
COc1ccc(/C=N/NC(=O)c2cccnc2)cc1CSc1ccccn1 | -33 | 1 | 11* | 0
O=C1[C@@H](Oc2ccccc2)[C@@H](c2ccccc2)N1c1ccccc1 | -1 | -13 | 1 | 0
Cc1ccc(C)c(Cn2c(=O)n(CCC(=O)NCc3ccco3)c(=O)c3sccc32)c1 | 15 | . | . | .
Cc1ccc(S(=O)(=O)N(C)C[C@@H]2Oc3ccc(NS(=O)(=O)c4c(C)noc4C)cc3CC(=O)N([C@@H](C)CO)C[C@@H]2C)cc1 | . | -7 | 0 | 0
C=CC(C)(C)c1[nH]cnc1/C=C1\NC(=O)C(C(C)C)NC1=O (configuration not stated) | 4 | 2 | 8.5* | 0
CCCC(=O)Nc1ccc(Cl)c(NC(=S)NC(=O)c2ccco2)c1 | -3 | -1 | . | 1.5*
CCC(=O)N(C)C[C@H]1Oc2cc(C#CC(C)(C)O)ccc2S(=O)(=O)N([C@H](C)CO)C[C@@H]1C | . | -1 | 3 | 0
C[C@@H]1CN([C@@H](C)CO)C(=O)Cc2cc(NC(=O)CCC(F)(F)F)ccc2O[C@H]1CN(C)C(=O)Nc1ccccc1 | . | 13 | 0 | 0
CO[C@H]1CN(C)C(=O)c2cc(NC(C)=O)ccc2OC[C@H](C)N(C(=O)c2ccc(F)cc2)C[C@@H]1C | . | -1 | -1 | 0
Cc1cc(C)c2c(N)c(C(=O)c3ccc(Cl)cc3)sc2n1 | 5 | 2 | . | 0
CN(C)c1ccc(/C=C/c2ccc3c4ccccc4ccc3[n+]2-c2ccccc2)cc1 | 112* | 156* | -17 | 0
CC(/C=N/Nc1nc(C)cc(=O)[nH]1)=C\c1ccccc1 | -9 | 4 | -2 | 43*
CO[C@@H]1CN(C)C(=O)c2cc(NC(=O)c3nc4ccccc4s3)ccc2OC[C@H](C)N(Cc2cccnc2)C[C@H]1C | . | 12 | 0 | 0
CN(C)NC(=O)c1ccsc1NC(=O)c1ccc(S(=O)(=O)N2CCCC2)cc1 | -15 | -1 | 0 | 0
CCC(C)C(=O)Nc1ccc([N+](=O)[O-])cc1OC (configuration not stated) | -4 | 0 | 1 | 43*
COc1ccc(-c2noc(CCC(=O)Nc3ccc(C)c(C)c3)n2)cc1 | -9 | . | . | .
COc1ccc(-n2c(C)cc(-c3csc(N)n3)c2C)cc1 | 25* | . | . | .
Nc1c(C(=O)NCc2ccc(Cl)cc2)sc2nc3c(c(C(F)(F)F)c12)CCC3 | -5 | 6 | . | .
C[C@H](CO)N1C[C@H](C)[C@H](CN(C)C(=O)c2ccc3c(c2)OCO3)Oc2cc(C#Cc3ccccc3F)ccc2S1(=O)=O | . | 65 | 8.8* | 1
Cc1sc(N/N=C/c2ccco2)nc1-c1ccccc1 | -7 | 1 | 2 | 44*
Cc1cc(Br)c(NC(=O)C(C)Sc2nnnn2C)c(Br)c1 (configuration not stated) | -2 | -4 | 12* | 0
O=C(c1ccc(Cl)cc1)C1CCCN(C(=O)/C=C/c2ccccn2)C1 (configuration not stated) | -6 | -9 | 0 | 44*

Bioassay records: PubChem, Broad Institute
